Hits are enriched below; roughly 1.6% of the tested compounds scored in any of these assays.
UHRF1 binding = human UHRF1 methylated DNA binding inhibitors; Q96T88; UHRF1 binding to methylated oligo, TR-FRET; inhibition, % at 4.4 µM; 370,000 tested, 0.75% active; in the data active means inhibition above about 21%;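 further: UHRF1 SRA domain binding a hemimethylated CpG hairpin DNA probe; 0% = median of test compound wells and 100% = reference inhibitor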
LEDGF integ inh = blocks HIV-1 LEDGF/p75-dependent DNA integration | TR-FRET IN-LEDGF/p75 DNA integration, Eu/Cy5 | inhibition, % at 3.7 µM | 370,000 tested, 0.64% active;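 active means inhibition above the screen-wide mean plus 3 SD, cut at about 13% in these data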;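 further: signal is the Cy5 over europium emission ratio at 671 and 618 nm; 0% = plate median of compound wells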
MBD2 inh = inhibitors of human MBD2 binding to methylated oligonucleotide. Q9UBB5. TR-FRET. inhibition, % at 4.4 µM. 370,000 tested, 0.31% active. AID 686964; in the data active means inhibition above about 13%
TDP2 absorb = TDP2 (human) inhibition, absorbance primary screen. AID 720702. recombinant TDP2, T5PNP hydrolysis, p-nitrophenol absorbance 415 nm. inhibition, % at 12.8 µM. 370,000 tested, 0.34% active. O95551;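 active means inhibition above the mean of all tested compounds plus 3 SD, set per campaign, cut at about 25% in these data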;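 further: 0% = DMSO with enzyme and 100% = buffer with substrate but no TDP2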
Target sequence (O95551 whole entry, looked up): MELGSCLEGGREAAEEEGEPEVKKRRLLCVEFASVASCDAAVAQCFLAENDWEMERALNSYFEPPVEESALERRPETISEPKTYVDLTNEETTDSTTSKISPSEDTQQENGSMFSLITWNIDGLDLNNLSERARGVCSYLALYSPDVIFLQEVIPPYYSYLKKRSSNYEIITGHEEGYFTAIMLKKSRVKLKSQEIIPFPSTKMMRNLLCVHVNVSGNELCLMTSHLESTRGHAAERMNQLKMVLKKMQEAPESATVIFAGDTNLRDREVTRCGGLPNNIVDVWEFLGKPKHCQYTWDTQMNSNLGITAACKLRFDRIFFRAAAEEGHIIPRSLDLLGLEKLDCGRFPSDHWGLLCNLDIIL
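System – recombinant human TDP2 · Quantity – TDP2 enzyme at 120 nM final · Doses – single concentration, 12.8 µM nominal, with 1% DMSO · Incubation – 2 h at 37 °C · Measured by – epi absorbance of p-nitrophenol freed from T5PNP by hydrolysis · Read-out – % inhibition relative to enzyme-containing and enzyme-free wells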
TDP2 inh conf = human TDP2 inhibition, confirmation | shares compounds with TDP2 absorb | recombinant human TDP2, absorbance read-out | inhibition, % at 12.8 µM | 1,100 tested, 22% active; in the data active means inhibition above about 25%;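 further: 0% = vehicle with enzyme and 100% = no enzyme buffer only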
IN multimer act = counter-screen for LEDGF/p75 integration inhibitors: HIV-1 integrase multimerization activators; shares compounds with LEDGF integ inh; TR-FRET HIV-1 integrase multimerization, biochemical; activation, % at 7.7 µM; 2,000 tested, 17% active; in the data active means activation above about 8.9%
TR-FRET interf = counter-screen for LEDGF/p75 integration inhibitors: TR-FRET optical interference; shares compounds with LEDGF integ inh; TR-FRET optical interference counterscreen, HIV-1 IN multimerization; inhibition, % at 7.7 µM; 2,000 tested, under 10 active; AID 1053135;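 active means inhibition above the mean over all tested compounds plus 3 SD, which no compound reached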;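 further: 0% = integrase with antibodies and DMSO and 100% = antibodies without integrase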
IN-LEDGF confirm = confirmation of HIV-1 LEDGF/p75-dependent integration inhibitors | TR-FRET LEDGF/p75-dependent HIV-1 integration, biochemical | 2,000 tested, 36% active | inhibition, % at 3.7 µM | shares compounds with LEDGF integ inh; in the data active means inhibition above about 14%
* marks the source's active call; other numbers are inactive results; x = no result shown.

SMILES	UHRF1 binding	LEDGF integ inh	MBD2 inh	TDP2 absorb	TDP2 inh conf	IN multimer act	TR-FRET interf	IN-LEDGF confirm
COC(=O)[C@]12C[C@H](CC(=O)NCC34CC5CC(CC(C5)C3)C4)C(=O)N(Cc3ccc4c(c3)OCO4)C1=C[C@H](C(C)C)O[C@@H]2C1CC1	-1	-1	0	3	x	x	x	x
COc1cc2c(cc1OC)-c1cc3ccc4c(c3c[n+]1CC2)OCO4	-67	5	-23	26*	9	x	x	x
O=C(Cn1nnc(-c2ccncc2)n1)Nc1ccc(F)cc1F	-2	3	-6	6	x	x	x	x
COc1ccc(OC)c(C2C(C#N)=C(N)Oc3c2c(C)nn3-c2cccc(Cl)c2)c1 (stereo not drawn)	15	17*	7	82*	8	0	0	-6
COc1ccc(S(=O)(=O)Nc2cc(SCC(=O)O)c(O)c3ccccc23)cc1	-1	21*	-13	43*	50*	9	-31	33*
CCc1nnc(N/N=C/c2cccs2)n1N	7	44*	0	69*	3	5	-23	0
CC(C)N(C(=O)Nc1ccc2nsnc2c1)C(C)C	15	51*	-1	88*	61*	2	-7	75*
COC(=O)[C@]12C[C@H](CC(=O)NCc3ccc(C)o3)C(=O)N(Cc3ccc(Cl)cc3Cl)C1=C[C@H](C1CCCC1)O[C@@H]2C	1	3	-2	-6	x	x	x	x
Cc1ccccc1-c1cc2c(nn1)-c1ccccc1C2=O	4	61*	-7	63*	50*	0	1	40*
CC(C)(C)c1ccc(-c2nnc(SCC(=O)Nc3ccc(S(=O)(=O)Nc4nccs4)cc3)n2Cc2ccco2)cc1	1	1	-1	-5	x	x	x	x
O=C1C=C(O)c2cccc(O)c2C1=O	12	22*	-9	32*	13	8	-29	14*
COC1=C(Nc2ccc(OC)cc2)C(=O)c2ccccc2C1=O	-8	18*	-3	60*	4	7	-25	-2
COc1cccc(-c2cc(C(C)=O)c3n(c2=O)CCC3)c1OC	-4	6	-3	6	x	x	x	x
Cc1cc(Br)cc2c1NC(=O)C2(c1c(C)n(C)n(-c2ccccc2)c1=O)c1c(C)n(C)n(-c2ccccc2)c1=O	0	-3	4	-2	x	x	x	x
CCc1nnc(N/N=C/c2c(Cl)cccc2Cl)n1N	6	49*	4	60*	11	-4	14	13
CN(C)c1cccc(/C=C2\CC3(OC(=O)c4ccc(Cl)cc4)CCCN2C3)c1 (stereo not drawn)	3	4	3	-10	x	x	x	x
Cc1[nH][nH]c(=O)c1C(c1c(C)[nH][nH]c1=O)c1cn(Cc2ccccc2Cl)c2ccccc12	23*	20*	-5	55*	34*	-3	9	13
CC(=O)c1cccc(NC(=O)N2CCc3ccccc3C2)c1	-2	2	-5	4	x	x	x	x
C[N+]1=C(N)NC2=C3CCCCC3n3c(=O)n(-c4ccccc4)c(=O)n3C2C1 (stereo not drawn)	-1	-1	3	4	x	x	x	x
CCC[C@H]1[C@@H](OC(=O)NCc2ccccc2)CC[C@@]23CCCN2C(=O)CCC[C@@H]13	-3	-3	8	6	x	x	x	x
COc1ccc(NC(=S)Nc2ccc3nsnc3c2)cc1	14	52*	-2	76*	80*	16*	-56	74*
CN1C(=O)C(=O)N2C(=C[C@]3(c4c[nH]c5ccccc45)c4ccccc4N[C@H]23)C1=O	2	1	-1	3	x	x	x	x
COc1ccc(-c2c(C(=O)c3ccccc3)[nH]c(N)c2C(=O)c2c[nH]c3ccccc23)cc1OC	3	2	-2	-10	x	x	x	x
O=C(O)c1ccc(NC2=C/C(=N/S(=O)(=O)c3cccs3)c3ccccc3C2=O)cc1	3	31*	-15	60*	73*	9.1*	-32	75*
Cc1ccc(NC(=O)CNC(=O)c2ccc(C)o2)cc1	-1	-1	3	8	x	x	x	x
